Bioassay records from PubChem.
Only some compounds are listed: those with a hit (about 1.4% of all), similar ones and a draw of the others.
ARNT-TACC3 inh: disruptors of human ARNT/TACC3 interaction; inhibition, % at 9.99 µM; AID 623870; AlphaScreen His-ARNT PAS-B/GST-TACC3 binding, luminescence; TACC3 fragment carries E629A point mutation; Q9Y6A5; 390,000 tested, 0.66% active;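 active = mean inhibition of replicates at least 50% and at least half of replicates each reaching 50%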;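 also: 0% = complete ARNT plus TACC3 wells and 100% = ARNT alone without TACC3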
Dyrk1A ADPGlo: inhibitors of rat Dyrk1A kinase; Q63470; ADP-Glo luminescence, NFATc1 peptide; inhibition, % at 12.5 µM; 310,000 tested, 0.43% active; AID 504441; in the data active = inhibition above about 50%;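 also: plate controls were vehicle with enzyme for no effect and no enzyme for full effect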
CAL PDZ FP-1: inhibitors of human CAL PDZ peptide binding; Q9HD26; purified CAL PDZ, TMR-peptide fluorescence polarization, 1 h; inhibition, % at 20 µM; 330,000 tested, 0.02% active;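 active = highest replicate inhibition of at least 40%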;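 also: plate controls were DMSO neutral control wells for no effect and unlabeled competitor peptide control wells for full effect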
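Control set: unlabelled peptide and DMSO controls / Material: purified CerCALP PDZ construct / Timing: 1 h incubation at room temperature before polarization reading / Doses: 20 µM, one dose / Detection: fluorescence polarization (mP)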
CAL PDZ FP-2: blocks peptide binding to the human CAL PDZ domain; Q9HD26; purified CAL PDZ, TMR-peptide fluorescence polarization, 1 h; inhibition, % at 24.9 µM; 300,000 tested, 0.92% active; AID 602252;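 active = mean inhibition of at least 30% with at least half of replicates also reaching 30%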;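 also: 0% = DMSO neutral control and 100% = excess unlabeled competitor peptide PRC23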
Numbers without * were called inactive; x = no result given; + = active, no number.

SMILES	ARNT-TACC3 inh	Dyrk1A ADPGlo	CAL PDZ FP-1	CAL PDZ FP-2
COc1ccc(CCNC(=O)CCSCc2ccccc2F)cc1OC	-19.8	3.6	x	41.4*
O=C(N[C@@H]1CC[C@@H](CCNC(=O)c2ccccc2F)O[C@@H]1CO)c1cnccn1	6.6	x	x	x
Cc1ccc(OCC(=O)N2CCc3ccccc32)cc1	-2.6	-1.4	-2.3	0.4
N=C1CCC(=N)c2c1c(O)c1ccccc1c2O	51.0*	39.9	1.4	-0.5
c1ccc(-n2c(Cc3cn4ccsc4n3)nnc2N2CCOCC2)cc1	45.3*	x	-3.1	-3.0
CCc1ccc(NC(=O)c2ccc(NC(=O)C3CCCO3)cc2)cc1 (configuration not stated)	-3.3	-8.6	-3.2	-7.3
C[C@H](CO)N1C[C@H](C)[C@H](CN(C)C(=O)Nc2ccc(C(F)(F)F)cc2)Oc2ccc(NC(=O)Nc3cccc4ccccc34)cc2C1=O	-2.7	x	x	x
N#Cc1cccc2c1-c1ccccc1/C2=N/NC(N)=S	12.7	27.1	-0.3	56.1*
COc1ccc(NC(=O)CNC(=O)C2CCCCC2)cc1	-1.9	-3.4	0.8	52.6*
CSCCC(NC(N)=O)C(=O)NCc1cccc(Cl)c1 (configuration not stated)	-1.7	0.3	-2.1	5.9
CN(C)C(=O)C[C@@H]1CC[C@H]2[C@@H](COC[C@H](O)CN2Cc2nccs2)O1	-7.9	x	x	x
CCOC(=O)c1cnn(-c2ccc([N+](=O)[O-])cc2)c1N	-11.2	x	0.2	60.2*
CCC1CCC(C(=O)NC(C(=O)Nc2ccc3c(c2)OCCO3)C(C)C)CC1 (configuration not stated)	-4.3	1.1	-2.0	-0.3
C[C@H](CO)N1C[C@H](C)[C@@H](CN(C)Cc2ccc(C(F)(F)F)cc2)Oc2ccc(NC(=O)CCN3CCOCC3)cc2CC1=O	12.0	x	x	x
COc1ccc(/C=N/Nc2nc(C(=O)O)cs2)cc1	45.3*	7.6	0.1	-1.2
O=S(=O)(N[C@@H]1CC[C@H](CCn2cc(-c3ccccn3)nn2)O[C@@H]1CO)c1cccc(F)c1	91.5*	x	x	x
O=C(OCC(=O)N1CCOCC1)c1ccc[nH]c1=O	-1.4	3.5	124.8*	0.0
CNS(=O)(=O)c1cc(C(=O)O)ccc1OC	-1.2	2.0	x	-2.1
OC(CNCC1CCCO1)Cn1c2ccc(Cl)cc2c2cc(Cl)ccc21 (configuration not stated)	5.0	2.2	-1.2	43.8*
O=C(CNC(=O)c1ccc2c(c1)OCCO2)N/N=C/c1ccc(Cl)cc1	-1.4	-0.7	-1.7	69.7*
CCOC(=O)C1(CCCc2ccccc2)CCN(Cc2cnn(C)c2)CC1	-4.2	3.1	-0.2	75.1*
CN(C)c1ccc2c(c1)[C@H]1C[C@H](CC(=O)NCc3cccc(F)c3)O[C@@H](CO)[C@H]1O2	22.7	x	x	x
C[C@H](CO)N1C[C@H](C)[C@H](CN(C)Cc2ccc3c(c2)OCO3)OCCCC[C@H](C)Oc2ccc(NC(=O)Nc3ccc(C(F)(F)F)cc3)cc2C1=O	45.7*	x	x	x
CC1CCN(CCC(=O)N/N=C/c2ccc([N+](=O)[O-])cc2)CC1	2.8	-0.3	1.0	162.6*
Brc1cccc(CNCC2CCCO2)c1 (configuration not stated)	1.9	-3.3	53.5*	5.3
SMILES	ARNT-TACC3 inh	Dyrk1A ADPGlo	CAL PDZ FP-1	CAL PDZ FP-2
COc1ccc(CN(C)C[C@H]2OCCCC[C@H](C)Oc3ccc(NC(=O)NC(C)C)cc3C(=O)N([C@H](C)CO)C[C@@H]2C)cc1	27.3	x	x	x
O=S(=O)(Cc1ccccc1)N=Nc1c(O)[nH]c2ccc(Br)cc12	3.4	4.4	-0.3	81.5*
CC1CC(C)C(=NNC(N)=O)C(C(O)CC2CCC(=O)NC2=O)C1 (configuration not stated)	0.7	-0.1	0.9	50.7*
O=S(=O)(c1ccc(Cl)nc1)N1CCOCC1	22.3*	-2.7	-0.1	6.2
CNC(=O)C[C@H]1CC[C@H]2[C@H](COc3ccc(NC(=O)Cc4cccs4)cc3C(=O)N2C)O1	0.5	x	x	x
COc1cc2cnc(-c3ccccc3)c(-c3cc(OC)c(OC)c(OC)c3)c2cc1OC	0.7	15.1	-0.9	-3.0
O=S(=O)(N[C@@H]1CC[C@H](CCn2cc(-c3cccc(F)c3)nn2)O[C@H]1CO)c1ccccc1	4.2	x	x	x
CCCNC(=O)C[C@H]1CC[C@H]2[C@H](COc3ccc(NC(=O)c4cc(F)cc(F)c4)cc3C(=O)N2C)O1	1.1	x	x	x
Cc1ccc(OCCC(=O)N(CC(=O)Nc2ccccc2C(F)(F)F)Cc2ccco2)cc1	3.4	-6.0	-2.3	40.0*
Cc1nonc1C(=O)N/N=C/c1ccc(O)cc1O	66.0*	10.1	-2.3	-4.0
COC(=O)CCC(=O)OC1(C)C(=O)C=C2C=C(C3CC3)N(CCCOC(C)C)C=C2C1=O (configuration not stated)	74.6*	12.4	-1.4	0.2
NC(=O)C1c2ccccc2Oc2ccccc21	-7.0	0.0	x	74.5*
O=C(Nc1ccc(Br)c(Cl)c1)c1ccco1	-5.7	26.3	x	46.3*
O=C(O)c1cccc(OCCN2CCCC2=O)c1	-1.8	10.8	-0.4	x
C/C=C/c1ccc2c(c1)O[C@H](CN(C)C(=O)Nc1ccc(C(F)(F)F)cc1)[C@H](C)CN([C@H](C)CO)S2(=O)=O	18.9	x	x	x
O=C(Nc1nccs1)[C@H]1[C@H](CO)[C@H]2Cn3c(cccc3=O)[C@@H]1N2C(=O)C1CCC1	-3.2	x	x	x
COc1cccc(-n2c(=O)c3sccc3n(CC(=O)NCC3CCCO3)c2=O)c1 (configuration not stated)	3.5	-3.4	-2.8	38.5*
C/C(=N/NC(=O)Cc1cc(=O)[nH][nH]1)c1ccc([N+](=O)[O-])cc1	-3.9	-2.1	-1.6	35.7*
COc1ccc(NC(=O)C2CCC(N3C(=O)C4C5C=CC(C5)C4C3=O)CC2)cc1 (configuration not stated)	x	-0.8	-4.6	-1.3
COc1ccc(/C(C)=N/NC(=O)Cc2c(C)nc(C)[nH]c2=O)cc1	-20.0	-5.6	1.0	-0.8
CSCCC(NC(N)=O)C(=O)NCc1ccccc1Cl (configuration not stated)	-1.9	14.5	x	38.2*
C[C@@H]1CN([C@H](C)CO)C(=O)Cc2cc(NC(=O)Nc3ccc(F)cc3)ccc2O[C@H]1CN(C)Cc1ccncc1	-2.4	x	x	x
Cc1ccc(NNC(=O)c2cc(C(C)(C)C)nn2Cc2ccccc2)cc1	-2.2	2.1	-0.4	-7.7
C[C@@H]1CN([C@@H](C)CO)C(=O)Cc2cc(NC(=O)C3CCCCC3)ccc2O[C@H]1CN(C)Cc1ccc(-c2ccccc2)cc1	-12.1	x	x	x
COc1ccccc1C(=O)N/N=C(\C)CC(=O)Nc1ccccn1	12.8	-4.2	-1.0	x
C[C@@H]1CCCCO[C@H](CN(C)C(=O)Nc2ccc3c(c2)OCO3)[C@H](C)CN([C@@H](C)CO)C(=O)c2cc(NC(=O)CCCN(C)C)ccc2O1	45.3*	x	x	x
COc1ccc(NC(=O)[C@@H]2[C@@H]3C(=O)N(C4CCCCC4)C(=O)[C@@H]3C3c4ccccc4C=CN32)cc1 (some centres not stated)	11.8*	8.5	0.5	-4.9
S=C(Nc1ccccc1Cl)NC1CCC(NC(=S)Nc2ccccc2Cl)CC1 (configuration not stated)	-8.4	x	0.1	31.3*
CCN(C(=O)CN1C(=O)S/C(=C\c2ccccc2OC)C1=O)C1CCS(=O)(=O)C1 (configuration not stated)	-1.9	-0.2	-4.0	-2.3
